Results reported in ChEMBL document CHEMBL1154865, “Sesquiterpenes and dimeric sesquiterpenoids from Sarcandra glabra” (J Nat Prod, 2010).
Calls of active or inactive are those of the source. No cut-off for these calls is given here.

What was measured:
Assay type in all cases: functional, cell-based
HL-60 = assay: Cytotoxicity against human HL60 cells after 72 hrs by MTT assay; details: HL-60, 72 h
Outline: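 HL-60 cell line tested by the MTT method, with pseudolaric acid B run alongside as positive control; activity expressed as IC50 in µM.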

A549 = assay: Cytotoxicity against human A549 cells after 72 hrs by SRB assay; details: A549, 72 h
Bel-7402 = assay: Cytotoxicity against human Bel7402 cells after 72 hrs by SRB assay
Outline: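 Cell growth read out by SRB (sulforhodamine B) staining, with pseudolaric acid B as the positive control. BEL-7402 is a human hepatocarcinoma line.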

COC(=O)C1=CC[C@@]23CC[C@@H]([C@@](C)(/C=C/C=C(\C)C(=O)O)OC2=O)[C@@]3(OC(C)=O)CC1 [PSEUDOLARIC ACID B]
IC50 (HL-60): 4.2 µM | IC50 (A549): 1.6 µM | IC50 (Bel-7402; Bel-7402, 72 h): 1.3 µM

CC1=CC[C@@H](O)[C@]2(C)C[C@@H]3OC(=O)C(C)=C3C[C@@H]12
Activity (Bel-7402): inactive

C/C=C(\C)C(=O)OC[C@]1(O)[C@H]2C[C@H]2[C@]2(C)[C@@H]3C[C@@]4(O)C5=C(C6=C(C)C(=O)O[C@]6(O)[C@H](O)[C@@]5(C)[C@@H]5C[C@@H]54)[C@@]34OC(=O)C(COC(C)=O)=C4C[C@@H]12
Activity (Bel-7402): inactive

COC(=O)/C(C)=C1\C(=O)[C@H](O)[C@]2(C)C3=C(C[C@@H]4[C@]5(OC(=O)C(CO)=C5C[C@H]5[C@](O)(COC(=O)/C(C)=C/CO)[C@H]6C[C@H]6[C@]45C)[C@H]31)[C@H]1C[C@H]12 [SARCANDROLIDE B]
IC50 (HL-60): 8.4 µM | Activity (Bel-7402): inactive

C=C1[C@H]2C[C@H]2[C@]2(C)C[C@@H]3OC(=O)C(C)=C3C[C@]12O
Activity (Bel-7402): inactive

C/C=C(\C)C(=O)OC[C@]1(O)[C@H]2C[C@H]2[C@]2(C)[C@@H]3C[C@@]4(O)C5=C(/C(=C(\C)C(=O)OC)C(=O)[C@H](O)[C@@]5(C)[C@@H]5C[C@@H]54)[C@@]34OC(=O)C(COC(C)=O)=C4C[C@@H]12
Activity (Bel-7402): inactive

COC(=O)/C(C)=C1\C(=O)[C@H](O)[C@]2(C)C3=C(C[C@@H]4[C@]5(OC(=O)C6=C5C[C@H]5[C@](O)(COC(=O)/C(C)=C/COC(=O)[C@@H](OC(C)=O)CC(=O)OC6)[C@H]6C[C@H]6[C@]45C)[C@H]31)[C@H]1C[C@H]12 [SARCANDROLIDE C]
IC50 (HL-60): 8.5 µM | IC50 (A549): 4.7 µM | Activity (Bel-7402): inactive

C/C=C(\C)C(=O)OC[C@]1(O)[C@H]2C[C@H]2[C@]2(C)[C@@H]3CC4=C5[C@H](/C(=C(\C)C(=O)OC)C(=O)[C@H](O)[C@@]5(C)[C@@H]5C[C@H]45)[C@@]34OC(=O)C(C)=C4C[C@@H]12 [SARCANDROLIDE A]
IC50 (HL-60): 3.1 µM | IC50 (A549): 7.2 µM | Activity (Bel-7402): inactive
